According to ChEMBL document CHEMBL4334452, “Monosaccharide Analogues of Anticancer Peptide R-Lycosin-I: Role of Monosaccharide Conjugation in Complexation and the Potential of Lung Cancer Targeting and Therapy” (J Med Chem, 2019):
Activity calls are given as the source filed them. No cut-off for these calls is given here. *1 amine or outer side, *2 acyl side, *3 side chain or, on linkers, in order; H or OH if unused. Where a SMILES comes first, the peptide text is derived from it. The star is where a group is joined. X4 = CC(=O)N[C@H]1[C@H](OCCCN*)O[C@H](CO)[C@@H](O)[C@@H]1O; X3 = OC[C@H]1O[C@H](OCCCN*)[C@@H](O)[C@@H](O)[C@@H]1O; X1 = OC[C@H]1O[C@@H](OCCCN*)[C@H](O)[C@@H](O)[C@H]1O; X2 = O[C@@H]1[C@@H](O)[C@H](OCCCN*)OC[C@@H]1O; Glutaryl = O=C(CCCC(=O)[*:2])[*:1]

Assays:
[1] = biological target: T1, Solute carrier family 2, facilitated glucose transporter member 1 (Homo sapiens) (UniProt P11166); experiment: Binding affinity to GLUT1 in human A549 cells assessed as cytotoxicity by measuring reduction in cell viability at 15 uM by trypan blue staining-based assay
T1 sequence (whole entry): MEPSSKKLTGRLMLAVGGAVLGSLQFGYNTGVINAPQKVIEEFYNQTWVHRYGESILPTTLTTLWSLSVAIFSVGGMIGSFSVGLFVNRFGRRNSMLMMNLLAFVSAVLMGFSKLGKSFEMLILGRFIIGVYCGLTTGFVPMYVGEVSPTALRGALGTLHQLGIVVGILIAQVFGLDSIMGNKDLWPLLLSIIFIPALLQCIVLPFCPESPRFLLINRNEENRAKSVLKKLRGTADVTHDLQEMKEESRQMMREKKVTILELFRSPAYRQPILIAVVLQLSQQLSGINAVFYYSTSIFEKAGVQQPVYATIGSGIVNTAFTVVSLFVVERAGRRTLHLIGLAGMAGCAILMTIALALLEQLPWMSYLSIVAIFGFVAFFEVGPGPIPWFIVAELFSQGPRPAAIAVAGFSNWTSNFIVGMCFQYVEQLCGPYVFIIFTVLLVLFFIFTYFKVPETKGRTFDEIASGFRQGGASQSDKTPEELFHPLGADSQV
In short: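 A549 cells stained with trypan blue after peptide treatment at 15 µM. Dead cells appear blue and live cells unstained; live cells were counted.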

HEK-293T [2] = experiment: Cytotoxicity against HEK293T cells assessed as reduction in cell viability measured after 24 hrs by CCK8 assay; type: cell-based, Homo sapiens; conditions: for Activity: human, hek-293t
In short: (§1)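 Cells (A549, H460, H1437, PC-3, HGC-27, MDA-MB-231, HEK-293T, L-02) seeded at about 2×10^3/well and grown overnight. Treated 24 h with a peptide concentration series in serum-free medium. Viability by CCK-8; IC50 taken as 50% inhibition versus untreated cells. Average of three experiments, each in triplicate.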

[3] = biological target: T1, Solute carrier family 2, facilitated glucose transporter member 1 (Homo sapiens); experiment: Binding affinity to GLUT1 in human A549 cells assessed as cytotoxicity by measuring reduction in cell viability measured after 24 hrs by CCK8 assay; type: cell-based; in short: as §1
[4] = biological target: T1, Solute carrier family 2, facilitated glucose transporter member 1 (Homo sapiens); experiment: Binding affinity to GLUT1 in human A549 cells assessed as cytotoxicity by measuring reduction in cell viability at 12.5 uM measured after 2 hrs in absence of GLUT1 inhibitor STF-31 by CCK8 assay; type: cell-based
In short: (§2)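 A549 cells at 2×10^3/well, grown overnight, then preincubated 4 h in F12K/10% FBS with or without STF-31 (1 µM final). […] Incubated a further 2 h at 37 °C; viability by CCK-8.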

HEK-293T [5] = experiment: Cytotoxicity against HEK293T cells at 12.5 uM measured after 2 hrs by LDH release assay; type: cell-based; conditions: human
[6] = biological target: T1, Solute carrier family 2, facilitated glucose transporter member 1 (Homo sapiens); experiment: Binding affinity to GLUT1 in human A549 cells assessed as cytotoxicity by measuring reduction in cell viability at 12.5 uM measured after 2 hrs in presence of GLUT1 inhibitor STF-31 by CCK8 assay; type: cell-based; in short: as §2
[7] = biological target: T1, Solute carrier family 2, facilitated glucose transporter member 1 (Homo sapiens); experiment: Binding affinity to GLUT1 in human A549 cells assessed as cytotoxicity at 12.5 uM measured after 2 hrs by LDH release assay; type: cell-based
In short: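 A549 cells at 2×10^3/well, allowed to adhere overnight, then exposed to peptide over a concentration series for 2 h. LDH release measured with a kit, absorbance at 490 nm. 1% Triton X-100 taken as 100% release; n=3.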

CC[C@H](C)[C@H](NC(=O)[C@H](Cc1ccccc1)NC(=O)[C@H](CCCNC(=N)N)NC(=O)[C@H](C)NC(=O)[C@@H](NC(=O)[C@H](CO)NC(=O)[C@H](CCCNC(=N)N)NC(=O)[C@H](CCSC)NC(=O)[C@H](C)NC(=O)[C@H](CCCNC(=N)N)NC(=O)[C@H](Cc1ccccc1)NC(=O)[C@H](Cc1c[nH]c2ccccc12)NC(=O)CNC(=O)[C@H](CCCNC(=N)N)NC(=O)CCCC(=O)NCCCO[C@@H]1O[C@H](CO)[C@@H](O)[C@H](O)[C@H]1NC(C)=O)[C@@H](C)CC)C(=O)N[C@@H](C)C(=O)N[C@@H](CCCNC(=N)N)C(=O)N[C@@H](CCC(=O)O)C(=O)N[C@@H](CCCNC(=N)N)C(=O)N[C@@H](CC(C)C)C(=O)N[C@@H](CCCNC(=N)N)C(=O)N[C@@H](CCC(=O)O)C(=O)N[C@@H](Cc1cnc[nH]1)C(=O)N[C@@H](CC(C)C)C(=O)O ({X4-Glutaryl}-RGWFRAMRSIARFIARERLREHL-OH)
Activity [1]: inactive
Activity (HEK-293T [2]): Non-Toxic
Activity [3]: inactive

CC[C@H](C)[C@H](NC(=O)[C@H](Cc1ccccc1)NC(=O)[C@H](CCCNC(=N)N)NC(=O)[C@H](C)NC(=O)[C@@H](NC(=O)[C@H](CO)NC(=O)[C@H](CCCNC(=N)N)NC(=O)[C@H](CCSC)NC(=O)[C@H](C)NC(=O)[C@H](CCCNC(=N)N)NC(=O)[C@H](Cc1ccccc1)NC(=O)[C@H](Cc1c[nH]c2ccccc12)NC(=O)CNC(=O)[C@H](CCCNC(=N)N)NC(=O)CCCC(=O)NCCCO[C@@H]1OC[C@H](O)[C@H](O)[C@H]1O)[C@@H](C)CC)C(=O)N[C@@H](C)C(=O)N[C@@H](CCCNC(=N)N)C(=O)N[C@@H](CCC(=O)O)C(=O)N[C@@H](CCCNC(=N)N)C(=O)N[C@@H](CC(C)C)C(=O)N[C@@H](CCCNC(=N)N)C(=O)N[C@@H](CCC(=O)O)C(=O)N[C@@H](Cc1cnc[nH]1)C(=O)N[C@@H](CC(C)C)C(=O)O ({X2-Glutaryl}-RGWFRAMRSIARFIARERLREHL-OH)
Activity [4]: Active
Activity (HEK-293T [5]): Toxic
Activity [6]: Active
Activity [1]: Active
Activity [7]: Active

CC[C@H](C)[C@H](NC(=O)[C@H](Cc1ccccc1)NC(=O)[C@H](CCCNC(=N)N)NC(=O)[C@H](C)NC(=O)[C@@H](NC(=O)[C@H](CO)NC(=O)[C@H](CCCNC(=N)N)NC(=O)[C@H](CCSC)NC(=O)[C@H](C)NC(=O)[C@H](CCCNC(=N)N)NC(=O)[C@H](Cc1ccccc1)NC(=O)[C@H](Cc1c[nH]c2ccccc12)NC(=O)CNC(=O)[C@H](CCCNC(=N)N)NC(=O)CCCC(=O)NCCCO[C@H]1O[C@H](CO)[C@@H](O)[C@H](O)[C@@H]1O)[C@@H](C)CC)C(=O)N[C@@H](C)C(=O)N[C@@H](CCCNC(=N)N)C(=O)N[C@@H](CCC(=O)O)C(=O)N[C@@H](CCCNC(=N)N)C(=O)N[C@@H](CC(C)C)C(=O)N[C@@H](CCCNC(=N)N)C(=O)N[C@@H](CCC(=O)O)C(=O)N[C@@H](Cc1cnc[nH]1)C(=O)N[C@@H](CC(C)C)C(=O)O ({X3-Glutaryl}-RGWFRAMRSIARFIARERLREHL-OH)
Activity [1]: inactive
Activity (HEK-293T [2]): Non-Toxic
Activity [3]: inactive

CC[C@H](C)[C@H](NC(=O)[C@H](Cc1ccccc1)NC(=O)[C@H](CCCNC(=N)N)NC(=O)[C@H](C)NC(=O)[C@@H](NC(=O)[C@H](CO)NC(=O)[C@H](CCCNC(=N)N)NC(=O)[C@H](CCSC)NC(=O)[C@H](C)NC(=O)[C@H](CCCNC(=N)N)NC(=O)[C@H](Cc1ccccc1)NC(=O)[C@H](Cc1c[nH]c2ccccc12)NC(=O)CNC(=O)[C@H](CCCNC(=N)N)NC(=O)CCCC(=O)NCCCO[C@@H]1O[C@H](CO)[C@H](O)[C@H](O)[C@H]1O)[C@@H](C)CC)C(=O)N[C@@H](C)C(=O)N[C@@H](CCCNC(=N)N)C(=O)N[C@@H](CCC(=O)O)C(=O)N[C@@H](CCCNC(=N)N)C(=O)N[C@@H](CC(C)C)C(=O)N[C@@H](CCCNC(=N)N)C(=O)N[C@@H](CCC(=O)O)C(=O)N[C@@H](Cc1cnc[nH]1)C(=O)N[C@@H](CC(C)C)C(=O)O ({X1-Glutaryl}-RGWFRAMRSIARFIARERLREHL-OH)
Activity [4]: Active
Activity (HEK-293T [5]): Toxic
Activity [6]: Active
Activity [1]: Active
IC50 (HEK-293T [2]; Homo sapiens, HEK-293T): 8.3 µM
Activity [7]: Active
